{"data": "Measured values gathered from unrelated publications", "target": "Testis-specific serine/threonine-protein kinase 3 (TSSK3, Homo sapiens, UniProt Q96PN8)", "Residues used in one study (Q96PN8 1-268)": "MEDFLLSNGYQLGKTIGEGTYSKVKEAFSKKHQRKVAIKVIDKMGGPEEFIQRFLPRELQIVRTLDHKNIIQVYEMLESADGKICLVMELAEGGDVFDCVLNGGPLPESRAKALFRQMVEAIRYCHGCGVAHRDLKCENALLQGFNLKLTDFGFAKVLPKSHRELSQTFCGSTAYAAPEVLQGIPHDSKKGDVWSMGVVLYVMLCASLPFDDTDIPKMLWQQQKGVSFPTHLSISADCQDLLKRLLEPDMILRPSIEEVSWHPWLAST", "note": "Compare with care: the assays were run in different laboratories."}
{"SMILES": "O=C(Nc1cnn(-c2csc(C(=O)NC3COC3)c2)c1)Nc1ccccc1Cl", "effect on": "enzyme activity", "mode": "inhibitor", "tested at": "5 µM", "endpoint": "remaining activity", "value": "97.7%"}
{"SMILES": "COc1cc(Cl)c(C(=O)N[C@@H](CN[C@H]2CC[C@@H](N)CC2)Cc2ccc(C#N)cc2)cc1-c1ccc(CN[C@H](C)c2ccc(C)cc2)o1", "effect on": "enzyme activity", "mode": "inhibitor", "tested at": "1 µM", "endpoint": "remaining activity", "value": "97%"}
{"SMILES": "Cc1ccc(C(=O)Nc2ccc(CN3CCN(C)CC3)c(C(F)(F)F)c2)cc1C#Cc1cnc2cccnn12", "effect on": "enzyme activity", "mode": "inhibitor", "tested at": "23.5 nM", "endpoint": "remaining activity", "value": "84%"}
{"SMILES": "CO[C@H]1CC[C@H](CNc2ccc(S(=O)(=O)NC(=O)c3ccc(N4CCN(CC5=C(c6ccc(Cl)cc6)CC(C)(C)CC5)CC4)cc3Oc3cnc4[nH]ccc4c3)cc2[N+](=O)[O-])CC1", "effect on": "cell-free assay", "technique": "competition with immobilised ligand", "tested at": "1 µM", "endpoint": "remaining binding", "value": "70%"}
{"SMILES": "CN1CC(Oc2cnc(C#N)cc2-c2ccn3nc(NC(=O)C4CC4)cc3c2)C1", "effect on": "enzyme activity", "mode": "inhibitor", "tested at": "1 µM", "endpoint": "inhibition", "value": "-3%"}
{"SMILES": "CSc1cccnc1N1CCN(Cc2nc3ccccc3[nH]2)CC1", "effect on": "cell-free assay", "technique": "competition with immobilised ligand", "tested at": "1 µM", "endpoint": "remaining binding", "value": "98%"}
{"SMILES": "CC(C)(O)[C@H]1CC[C@H](Nc2ccc3ncc(-c4cccc(C(F)(F)F)c4)n3n2)CC1", "effect on": "enzyme activity", "mode": "inhibitor", "tested at": "1 µM", "endpoint": "remaining activity", "value": "110%"}
{"SMILES": "Cc1sc(C(=O)NC2COC2)cc1-n1cc(NC(=O)Nc2c(F)cccc2Cl)cn1", "effect on": "enzyme activity", "mode": "inhibitor", "tested at": "10 µM", "endpoint": "remaining activity", "value": "100%"}
{"SMILES": "CC1CCCN1c1nccc(-c2cnn3ncccc23)n1 (stereo not shown)", "effect on": "binding", "tested at": "1 µM", "endpoint": "remaining binding", "value": "99%"}
{"SMILES": "Nc1ncnc2occ(-c3ccc(NC(=O)Nc4cc(C(F)(F)F)ccc4F)cc3)c12", "effect on": "cell-free assay", "mode": "inhibitor", "tested at": "20 µM", "endpoint": "remaining signal", "value": "39%"}
